Only some compounds are listed: those with a hit (about 2% of all), similar ones and a draw of the others.
MBD2 inh – MBD2-methylated oligo binding inhibition; TR-FRET, MBD2 binding to methylated oligonucleotide; actives 0.31% (n = 370,000); Q9UBB5; AID 686964; inhibition, % at 4.4 µM; in the data active means inhibition above about 13%
TCR CD3 inh – blocks the human TCR-CD3 interaction | TAMRA-labeled TCR probe fluorescence, biochemical | inhibition, % at 9.4 µM | actives 0.37% (n = 360,000); in the data active means inhibition above about 19%;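 further: recombinant mutant TCR 2C K166C tagged with TAMRA read by polarization; 0% = receptor in buffer alone and 100% = receptor with positive control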
UHRF1 MBD2 ctr – human UHRF1 methylated DNA binding inhibitors; UHRF1 binding to methylated oligo, TR-FRET; inhibition, % at 4.4 µM; actives 0.75% (n = 370,000); in the data active means inhibition above about 21%;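 further: UHRF1 SRA domain binding a hemimethylated CpG hairpin DNA probe; 0% = median of test compound wells and 100% = reference inhibitor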
ARFGAP1 inh – rat ARFGAP1 inhibition; Q62848; actives 0.26% (n = 360,000); Arfgap1-stimulated ARF1 GTP hydrolysis, GDP FP detection; inhibition, % at 16.5 µM;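 active means inhibition above a per-plate limit, mean inhibition of low control wells plus 3 SD, cut at about 25% in these data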;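 further: 0% = DMSO wells with enzyme and 100% = wells lacking Arfgap1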
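Assay system: purified rat His6-Arfgap1 residues 1-136 (GAP domain); Reagent: human Δ17 ARF1 bound to GTP; Dosing: 16.5 µM single point, 1.26% DMSO; Times: GTP hydrolysis reaction 2 h at 25 °C; Signal: FP, GDP Alexa 633 tracer displaced from anti-GDP antibody, 620/688 nm; Measure: % inhibition from polarization.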
LEDGF integ inh – blocks HIV-1 LEDGF/p75-dependent DNA integration; TR-FRET IN-LEDGF/p75 DNA integration, Eu/Cy5; inhibition, % at 3.7 µM; actives 0.64% (n = 370,000);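 active means inhibition above the screen-wide mean plus 3 SD, cut at about 13% in these data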;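 further: signal is the Cy5 over europium emission ratio at 671 and 618 nm; 0% = plate median of compound wells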
ASAP1 GAP inh – inhibitors of human ASAP1 ArfGAP activity. actives 0.19% (n = 360,000). ASAP1-stimulated ARF1 GTP hydrolysis, GDP FP detection. Q9ULH1. inhibition, % at 16.5 µM; in the data active means inhibition above about 25%;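 further: 0% = vehicle with enzyme and substrate and 100% = no enzyme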
Target sequence (Q9ULH1 325-724 limits assumed): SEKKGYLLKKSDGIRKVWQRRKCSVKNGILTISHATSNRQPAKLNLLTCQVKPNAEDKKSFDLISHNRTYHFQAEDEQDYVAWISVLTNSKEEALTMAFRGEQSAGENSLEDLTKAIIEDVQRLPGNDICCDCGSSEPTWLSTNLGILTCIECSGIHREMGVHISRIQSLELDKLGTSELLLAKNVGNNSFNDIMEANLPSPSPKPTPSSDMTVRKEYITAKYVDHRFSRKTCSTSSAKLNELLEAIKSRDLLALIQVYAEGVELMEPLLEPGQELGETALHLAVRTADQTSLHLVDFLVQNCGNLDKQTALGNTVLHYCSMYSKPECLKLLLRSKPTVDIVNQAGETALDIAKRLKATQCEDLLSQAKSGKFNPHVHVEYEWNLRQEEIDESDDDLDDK
ARFGAP1 inh conf – confirmation of rat ARFGAP1 inhibitors; shares compounds with ARFGAP1 inh; ARFGAP1-stimulated ARF1 GTP hydrolysis, GDP tracer FP; inhibition, % at 16.5 µM; actives 30% (n = 890);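 active means average inhibition over triplicates above the hit cutoff set in the earlier primary screen, cut at about 25% in these data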;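 further: 0% = Arfgap1 plus ARF1-GTP with DMSO and 100% = wells lacking Arfgap1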
The depositor's hits bear a star; nt = no result shown.

SMILES	MBD2 inh	TCR CD3 inh	UHRF1 MBD2 ctr	ARFGAP1 inh	LEDGF integ inh	ASAP1 GAP inh	ARFGAP1 inh conf
Cc1ccc(-n2nc3ccc(NC(=O)C(C)C)cc3n2)cc1	-1	11	7	-1	0	1	nt
CC1(C(=O)Nc2cccc(C(F)(F)F)c2)Cc2c(-c3cccc(C(F)(F)F)c3)ccnc2O1 (configuration not stated)	5	2	-2	34*	-1	4	11
O=C(CN1CCc2[nH]c3ccccc3c2C1)N1CCCCC1	1	-5	-3	2	-2	-2	nt
CN(C(=O)CCc1nnc(CCCCc2ccccc2)o1)C1CCOCC1	6	2	17	-7	3	-4	nt
Nc1cc(Cl)nnc1Cl	-2	-2	0	25*	3	-2	3
COC(=O)c1c(NC(=S)NNC(=O)c2ccc(Cl)s2)sc(C(=O)N(C)C)c1C	-1	0	0	-1	5	-4	nt
Cc1ccc2nc(SCC(=O)N3CCCC3)nc(=O)n2c1	0	-5	-1	61*	0	21	44*
O=C(NCc1cc(Cl)cc(Cl)c1)c1csc([C@@H]2O[C@H](CO)[C@H](O)[C@H](O)[C@H]2O)n1	0	-7	5	-1	-4	-1	nt
CC(C)=CCC/C(C)=C/Cc1c(O)ccc(C(=O)/C=C/c2ccc(O)cc2)c1O	1	1	-2	28*	0	20	26*
CCOC(=O)c1c(C)n(CCNC(C)=O)c2ccc(OC)cc12	-2	0	2	9	2	-1	nt
CCOC(=O)c1oc2ccccc2c1NC(=O)c1ccc(Cl)s1	2	-7	-1	32*	0	0	6
COc1ccccc1N1CCN(S(=O)(=O)c2ccc3c(c2)CCC(=O)N3)CC1	1	nt	-3	nt	1	nt	nt
O=C(COC(=O)COc1ccc(Cl)cc1)NCc1cccs1	3	6	0	-2	-1	3	nt
O=C(Nc1nccs1)[C@@H]1CCCN1S(=O)(=O)c1ccccc1F	-1	-5	3	-1	3	0	nt
O=C1NC(=O)/C(=C\c2ccc(OCc3cccc([N+](=O)[O-])c3)cc2)N1	-1	-1	-3	49*	0	22	86*
Fc1ccc(-c2n[nH]c(=S)n2N=Cc2ccc(OCc3ccccc3)cc2)cc1	5	nt	0	nt	-3	nt	nt
C#CCOCCOCCOCCNc1nc(N2CCN(C(=O)CCCCCCCCCCNC(=O)[C@@H](CCSC)n3cc(CCO)nn3)CC2)nc(N2CCN(C(=O)CCCCCCCCCCNC(=O)[C@H](CCSC)n3cc(CCO)nn3)CC2)n1	11	6	16	-9	-1	7	nt
Nc1cccc(-c2nc3cc(S(=O)(=O)c4ccc5oc(-c6cccc(N)c6)nc5c4)ccc3o2)c1	6	-5	2	26*	2	4	21
CC(=O)Cc1cc(=O)c2c(C)cc(O)c(C3OC(CO)C(O)C(O)C3O)c2o1 (configuration not stated)	-2	-9	-2	-2	-2	-1	nt
CC(C)N(Cc1nc(-c2ccc(Cl)cc2)no1)Cc1nccn1C	-4	1	14	25*	7	-12	4
COc1ccc2oc(C(=O)OCC(=O)N3CC(C)CC(C)C3)c(C)c2c1 (configuration not stated)	7	-1	2	31*	-3	13	39*
CCOC(=O)c1ccc(-c2ccc3c(=O)c4ccccc4n(C)c3c2)cc1F	3	-2	1	26*	5	-12	8
CC1C(=O)N2CCCc3cc(NC(=O)C(=O)NCc4cccnc4)cc1c32 (configuration not stated)	3	-1	-1	27*	0	-6	-3
COc1ccc(NC(=O)C(=O)NCCC2CCCCN2S(=O)(=O)c2ccc(F)cc2)cc1 (configuration not stated)	1	1	1	28*	1	15	3

Source: PubChem BioAssay
